Calls of active or inactive are those of the source. No cut-off for these calls is given here.

Sequence of G1/S-specific cyclin-D1 (Homo sapiens) (P24385 whole entry): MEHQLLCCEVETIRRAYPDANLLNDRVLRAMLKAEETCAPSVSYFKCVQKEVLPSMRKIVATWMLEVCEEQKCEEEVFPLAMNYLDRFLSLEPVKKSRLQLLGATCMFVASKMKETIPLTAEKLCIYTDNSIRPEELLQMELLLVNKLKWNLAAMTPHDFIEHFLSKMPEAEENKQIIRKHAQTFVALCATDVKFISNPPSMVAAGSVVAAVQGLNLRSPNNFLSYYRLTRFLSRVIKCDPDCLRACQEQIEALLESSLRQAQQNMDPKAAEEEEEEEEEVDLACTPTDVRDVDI

The first test deals with MCF7. Description: Cell cycle arrest in human MCF7 cells assessed as accumulation at S phase at 10 uM after 24 hrs using propidium iodide staining based flow cytometric analysis (reference value: 12.92 +/- 1 %). It counts as functional.
Turning to `COc1cc2c(cc1O)N=C[C@@H]1CCCN1C2=O`, the Activity was 9.67%.

Another test has as its system MCF7. Description: Cytotoxicity against human MCF7 cells assessed as reduction in cell viability at 4 uM after 24 hrs by MTT assay. Type of test: functional, cell-based. In short, it runs like this: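 MCF-7 cells were seeded at 10,000 per well and left overnight, then treated with 4 µM compound for 24 h. MTT was added for 2 h at 37 °C, formazan was solubilized in extraction buffer, and OD was read at 570 nm. Untreated cells served as control. Three independent experiments, SD.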
(In general: Tetrazolium dyes change colour on reduction, which living cells bring about.)
`COc1cc2c(cc1O)N=C[C@@H]1CCCN1C2=O`: the result was Active.

For another test, the system named is A2780. Description: Anticancer activity against human A2780 cells by SRB method. It counts as functional. In short, it runs like this: (§1)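 Growth inhibition over a panel of human cancer lines (lung, ovarian, oral, colon, prostate, cervix, breast). Value is the 50% growth-inhibition concentration, reported as the mean ± standard error of the mean of three determinations.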
In the case of `COc1cc2c(cc1O)N=C[C@@H]1CCCN1C2=O`, the GI50 stood at 140 nM.

Another test has as its system MCF7. Description: Cell cycle arrest in human MCF7 cells assessed as accumulation at G2/M phase at 10 uM after 24 hrs using propidium iodide staining based flow cytometric analysis (reference value: 38.15 +/- 1.068 %). It counts as functional. For orientation: In flow cytometry, cells or beads pass a laser one at a time.
Consider `COc1cc2c(cc1O)N=C[C@@H]1CCCN1C2=O`, for which the Activity was determined as 20.89%.

Tested on in a further test: not listed separately
Description: Anticancer activity against human Gurav cells by SRB method. Type of test: functional. The method in brief:
as §1
(In SRB staining, fixed cells bind dye roughly in proportion to their protein.)
For the compound `COc1cc2c(cc1O)N=C[C@@H]1CCCN1C2=O`, growth was halved (GI50) at 160 nM.

Tested on in another test: not listed separately
Description: Down regulation of NF-kappaB activity expressed in human MCF7 cells transfected with NF-kB SEAP plasmid at 4 uM after 24 hrs by chemiluminescence-based luminometric analysis. It counts as cell-based. In short, it runs like this: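 MCF-7 cells were transiently transfected with the NF-kB SEAP plasmid using lipofectamine 2000. After 24 h, cells were treated with 4 µM compound for 24 h. Lysates were assayed with a chemiluminescent reagent and read by luminometry and by 30 min X-ray film exposure. Transfected untreated cells served as control.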
For the compound `COc1cc2c(cc1O)N=C[C@@H]1CCCN1C2=O`, the result was Active.

The subject of a further test is MCF7. Description: Cell cycle arrest in human MCF7 cells assessed as accumulation at G0 phase at 10 uM after 24 hrs using propidium iodide staining based flow cytometric analysis (reference value: 1.27 +/- 0.08 %). It counts as functional.
As to `COc1cc2c(cc1O)N=C[C@@H]1CCCN1C2=O`, the Activity is given as 7.62%.

Another test relates to KB. Description: Anticancer activity against human KB cells by SRB method. It counts as functional. The method in brief:
as §1
As for `COc1cc2c(cc1O)N=C[C@@H]1CCCN1C2=O`, it took 170 nM to inhibit growth by half (GI50).

The next test concerns A549. Briefly: Anticancer activity against human A549 cells by SRB method. Type of test: functional. The method in brief:
as §1
Compound `COc1cc2c(cc1O)N=C[C@@H]1CCCN1C2=O` showed a GI50 of 160 nM.

The test system of the next test is PC-3. Briefly: Anticancer activity against human PC3 cells by SRB method. Type of test: functional. In short, it runs like this:
as §1
`COc1cc2c(cc1O)N=C[C@@H]1CCCN1C2=O` came in with a GI50 of 200 nM.

Another test has as its system MCF7. Briefly: Anticancer activity against human MCF7 cells by SRB method. Type of test: functional. The method in brief: as §1
With `COc1cc2c(cc1O)N=C[C@@H]1CCCN1C2=O`, it took 170 nM to inhibit growth by half (GI50). This counts as sub-micromolar.

For another test, the system named is MCF7. Description: Cell cycle arrest in human MCF7 cells assessed as accumulation at G1 phase at 10 uM after 24 hrs using propidium iodide staining based flow cytometric analysis (reference value: 47.64 +/- 1.49 %). It counts as functional.
With `COc1cc2c(cc1O)N=C[C@@H]1CCCN1C2=O`, the Activity worked out at 61.81%.

In the next test the test system is HOP-62. Description: Anticancer activity against human HOP62 cells by SRB method. It counts as functional. In short, it runs like this: as §1
Take `COc1cc2c(cc1O)N=C[C@@H]1CCCN1C2=O`: the 50% growth inhibitory concentration (GI50) worked out at 150 nM.

The subject of another test is SiHa. Briefly: Anticancer activity against human SiHa cells by SRB method. It counts as functional. The method in brief: as §1
As to `COc1cc2c(cc1O)N=C[C@@H]1CCCN1C2=O`, the GI50 was determined as 170 nM.

A further test has as its system MCF7. Briefly: Induction of apoptosis in human MCF7 cells assessed as down regulation of Bcl-xL expression at 4 uM after 24 hrs by Western blot.
For `COc1cc2c(cc1O)N=C[C@@H]1CCCN1C2=O`, the outcome was Active.

The test system of a further test is MCF7. Briefly: Downregulation of cyclin D1 protein expression in human MCF7 cells at 4 uM after 24 hrs by Western blot analysis. Type of test: functional, cell-based. The method in brief:
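MCF-7 cells at 80% confluency were treated with 4 µM compound for 24 h. Cells were lysed in RIPA buffer with protease inhibitors and protein was quantified by Bradford. 50 µg per lane was run on 12% SDS-PAGE and transferred to PVDF. Blots were probed overnight at 4 °C with rabbit polyclonal anti-cyclin D1, with β-actin as loading control, and detected by chemiluminescence.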
Consider `COc1cc2c(cc1O)N=C[C@@H]1CCCN1C2=O`, for which the result was Active.

A further test relates to COLO 205. Description: Anticancer activity against human COLO205 cells by SRB method. It counts as functional. In short, it runs like this: as §1
`COc1cc2c(cc1O)N=C[C@@H]1CCCN1C2=O`: the GI50 was 110 nM. In other words, the sub-micromolar range.

A further test addresses G1/S-specific cyclin-D1 (Homo sapiens) (UniProt P24385). Description: Down regulation of Cyclin D1 promoter activity expressed in human MCF7 cells co-transfected with luciferase gene at 4 uM after 24 hrs by luciferase reporter gene assay. It counts as cell-based. In short, it runs like this: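 MCF-7 cells were transfected for 24 h with the cyclin D1 promoter (−1745) luciferase construct, which contains an NF-kB site. Cells were then treated with 4 µM compound (final) for a further 24 h, and lysate luciferase was measured by luminometer. Untransfected cells served as negative control and transfected untreated cells as control.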
For the compound `COc1cc2c(cc1O)N=C[C@@H]1CCCN1C2=O`, the result was Active.

Another test relates to MCF7. Briefly: Induction of apoptosis in human MCF7 cells assessed as down regulation of Bcl2 expression at 4 uM after 24 hrs by ELISA. Type of test: functional, cell-based. The method in brief: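 MCF-7 cells were treated with 4 µM compound for 24 h. Lysates were added to Bcl2 antibody-coated wells, followed by biotinylated anti-human Bcl2 monoclonal antibody, and bound Bcl2 was detected with streptavidin-HRP (sandwich ELISA).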
Turning to `COc1cc2c(cc1O)N=C[C@@H]1CCCN1C2=O`, the outcome was Active.

For a further test, the system named is MCF7. Description: Cell cycle arrest in human MCF7 cells assessed as accumulation at G0/G1 phase at 4 uM after 24 hrs using propidium iodide staining based flow cytometric analysis. Type of test: functional. In short, it runs like this:
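MCF-7 cells were seeded at 5 × 10^5 per 60 mm dish and grown for 24 h, then exposed to 4 µM compound for 24 h. Cells were trypsinized, fixed in ice-cold 70% ethanol at 4 °C for 30 min and treated with 1 mg/ml RNase at 37 °C for 30 min. They were stained with propidium iodide/citrate/Triton X-100, and DNA content was read on 20,000 events by flow cytometry. Three independent repeats.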
For the compound `COc1cc2c(cc1O)N=C[C@@H]1CCCN1C2=O`, the Activity is 71.1%.

Usually GI50 stands for the concentration giving 50% growth inhibition.
